Measurements: PMC2156157 (The Journal of Cell Biology, 1999)

Columns and labels:
Type in all cases: cell-based, human
c-Yes = conditions: 16HBE14o− on transwell filters, mouse anti–c-Yes (1:100), XZ confocal
Outline: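 16HBE14o− clones stably expressing GFP-YAP65 chimeras were selected with G418 and screened by fluorescence and anti-GFP blot. Cells were grown to confluence on transwell filters and fixed in 4% paraformaldehyde. After blocking (milk/BSA/0.1% Triton X-100, 3 h), they were stained with mouse anti-c-Yes (1:100) and fluorescent secondary antiserum, then scanned in XZ by confocal microscopy. At least two independent clones per line were analysed.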

EBP50 = assay: coimmunoprecipitation with EBP50 antisera from 16HBE14o− lysates; conditions: 16HBE14o− lysates (wild type or stably expressing GFP chimera), immunoblot
Outline: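 16HBE14o− cells were wild type or stable lines expressing GFP-YAP65 or GFP-YAP65 lacking the last four residues (G418 400 µg/ml; ≥2 clones). Cells were lysed in RIPA. Rabbit anti-EBP50, preimmune serum or normal rabbit IgG (2 µg) was prebound to protein A beads. Lysate (~300 µg or ~200 µg) was incubated for 4–12 h at 4°C. Beads washed three times in RIPA; 10% SDS-PAGE; immunoblot with anti-YAP65 or anti-ezrin (1:1,000); 10–20% input.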

[1] = test system: apical membrane of airway epithelial cells; conditions: 16HBE14o− cells on transwell filters 7–10 d after confluence, confocal
Outline: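 Samples were 16HBE14o− filters (7–10 d post-confluence) or primary nasal cultures (air-liquid interface, 40–50 d). Fixation was 4% paraformaldehyde, 5–20 min, room temperature. Blocking used milk/BSA/Triton (16HBE14o−) or 10–20% goat serum (primary). Primary antisera ran 4–12 h: ezrin 1:300, ZO-1 1:200, EBP50 1:500 or 1:200, YAP65 1:300 or 1:200. Primary cultures also got 70 nM FITC-phalloidin. Texas red/FITC secondaries, XZ confocal imaging.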

B1: GFP-YAP65: GFP fused in-frame with YAP65 (protein)
chain: MDPGQQPPPQPAPQGQGQPPSQPPQGQGPPSGPGQPAPAATQAAPQAPPAGHQIVHVRGDSETDLEALFNAVMNPKTANVPQTVPMRLRKLPDSFFKPPEPKSHSRQASTDAGTAGALTPQHVRAHSSPASLQLGAVSPGTLTPTGVVSGPAATPTAQHLRQSSFEIPDDVPLPAGWEMAKTSSGQRYFLNHIDQTTTWQDPRKAMLSQMNVTAPTSPPVQQNMMNSASAMNQRISQSAPVKQPPPLAPQSPQGGVMGGSNSNQQQQMRLQQLQMEKERLRLKQQELLRQVRPQELALRSQLPTLEQDGGTQNPVSSPGMSQELRTMTTNSSDPFLNSGTYHSRDESTDSGLSMSSYSVPRTPDDFLNSVDEMDTGDTINQSTLPSQQNRFPDYLEAIPGTNVDLGTLEGDGMNIEGEELMPSLQEALSSDILNDMESVLAATKLDKESFLTWL
modifications: left off: GFP, end not stated, kept
c-Yes distribution in cells stably overexpressing the chimera (c-Yes): c-Yes was accumulated at the apical membrane | presence in EBP50 immunoprecipitates (EBP50): present in EBP50 immunoprecipitates

B2: EBP50: ERM-binding phosphoprotein 50 kD; two PDZ domains (protein)
chain: MSADAAAGAPLPRLCCLEKGPNGYGFHLHGEKGKLGQYIRLVEPGSPAEKAGLLAGDRLVEVNGENVEKETHQQVVSRIRAALNAVRLLVVDPETDEQLQKLGVQVREELLRAQEAPGQAEPPAAAEVQGAGNENEPREADKSHPEQRELRPRLCTMKKGPSGYGFNLHSDKSKPGQFIRSVDPDSPAEASGLRAQDRIVEVNGVCMEGKQHGDVVSAIRAGGDETKLLVVDRETDEFFKKCRVIPSQEHLNGPLPVPFTNGEIQKENSREALAEAALESPRPALVRSASSDTSEELNSQDSPPKQDSTAPSSTSSSDPILDFNISLAMAKERAHQKRSSKRAPQMDWSKKNELFSNL
modifications: left off: GST, end not stated, kept
localization of endogenous protein [1]: preferentially accumulated at the apical membrane
